# Columns and labels:
# HUVECs = assay: Cytotoxicity of QA-NH2 on HUVECs; assay type: cell-based, human; settings: 1 nM to 1 mM, 24 h, MTT
# Method in brief: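 HUVECs were seeded at 10,000 cells per well on rat-tail collagen I; one group was pre-activated with 10 ng/mL TNF-α for 4 h. Test compound was added at 1 nM to 1 mM for 24 h. MTT (75 μg) was then added for 4 h, formazan was dissolved in 50% DMF/20% SDS at pH 5, and absorbance was read at 562 nm.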
# [1] = test system: E/P-selectin on activated HUVECs; assay: Competitive inhibition of FITC-labeled QA-NP binding to activated HUVECs; assay type: cell-based, human; settings: 30 min pre-incubation; flow cytometry
# Method in brief: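 HUVECs (passage 4, EGM-2, on rat-tail collagen I) were activated with 10 ng/mL TNF-α for 4 h. Free ligand, anti-E-selectin or anti-P-selectin antibody, or unlabeled nanoparticles were pre-incubated for 30 min. FITC-labeled particles (0.2 mg/mL) were then added for 2 h at 37 °C. Cells were washed twice with PBS, trypsinized, resuspended in cold PBS, and read for FL-1 fluorescence (488/525 nm).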
# [2] = test system: subcutaneous MDA-MB-231 tumor xenografts; assay: Whole body and ex vivo fluorescence imaging of NP distribution; assay type: in vivo, female athymic nude mice; settings: ICG-labeled, tail vein, imaged over 24 h
SMILES,effect on HUVEC proliferation (HUVECs),QA-NP binding to activated HUVECs after pre-treatment with competitor [1],tumor fluorescence in whole body imaging [2]
"Nc1cc(NC(=O)[C@]2(O)C[C@@H](O)[C@@H](O)[C@H](O)C2)cc(C(=O)O)c1 [QA-NH2, 3-amino-5-((1S,3R,4S,5R)-1,3,4,5-tetrahydroxycyclohexane-1-carboxamido)benzoic acid]",no adverse effects,reduced,–
"CC1(C)C(/C=C/C=C/C=C/C=C2\N(CCCCS(=O)(=O)O)c3ccc4ccccc4c3C2(C)C)=[N+](CCCCS(=O)(=O)[O-])c2ccc3ccccc3c21 [free ICG, indocyanine green]",–,–,did not show fluorescence in tumors at all time points
